ChEMBL document CHEMBL2331158, “Isocoumarin derivatives and benzofurans from a sponge-derived Penicillium sp. fungus” (2013)
In brackets after ≈: the same amount, converted by molar mass. Activity calls are given as the source filed them. The calls are words filed in the database; no cut-off is given here.

Assays:
[1] = system: Vibrio parahaemolyticus; assay: Antibacterial activity against Vibrio parahaemolyticus ATCC 17802 assessed as growth inhibition after 18 hrs by broth dilution method; assay type: functional; conditions: ATCC 17802, 18 h
Procedure, shortened: (§1)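 Conventional broth dilution assay, run across a panel of nine bacterial strains (Gram-positive and Vibrio species included), with ciprofloxacin as the positive control.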

[2] = system: Staphylococcus; assay: Antibacterial activity against Staphylococcus albus ATCC 8799 assessed as growth inhibition after 18 hrs by broth dilution method; assay type: functional; conditions: ATCC 8799, 18 h; procedure, shortened: as §1
[3] = system: K562; assay: Cytotoxicity against human K562 cells assessed as cell viability after 6 days by MTT assay; assay type: functional, cell-based
[4] = system: Bacillus cereus; assay: Antibacterial activity against Bacillus cereus ACCC 11077 assessed as growth inhibition after 18 hrs by broth dilution method; conditions: ACCC 11077, 18 h
[5] = system: HL-60; assay: Cytotoxicity against human HL60 cells assessed as cell viability after 6 days by MTT assay; assay type: functional, cell-based
[6] = system: A549; assay: Cytotoxicity against human A549 cells assessed as cell viability after 6 days by MTT assay; assay type: functional, cell-based
[7] = system: Staphylococcus aureus; assay: Antibacterial activity against Staphylococcus aureus ATCC 27154 assessed as growth inhibition after 18 hrs by broth dilution method; assay type: functional; conditions: ATCC 27154, 18 h; procedure, shortened: as §1

Compound | MIC [2] | MIC [4] | MIC [7] | MIC [1] | Activity [3] | Activity [5] | Activity [6]
CC(O)c1coc(=O)c2c(O)cc(O)c(O)c12 (stereo not given) | > 25 µM | 6.25 µM (≈ 1.49 µg/mL) | 12.5 µM (≈ 2.98 µg/mL) | 6.25 µM (≈ 1.49 µg/mL) | inactive | inactive | inactive
O=C(O)c1cn(C2CC2)c2cc(N3CCNCC3)c(F)cc2c1=O [CIPROFLOXACIN] | 0.312 µM (≈ 0.103 µg/mL) | 0.625 µM (≈ 0.207 µg/mL) | 0.16 µM (≈ 0.053 µg/mL) | 0.16 µM (≈ 0.053 µg/mL) |  |  | 
COc1cc(O)cc2c(CO)c(C)oc12 [PENICIFURAN A] | 3.13 µM (≈ 0.652 µg/mL) | 12.5 µM (≈ 2.6 µg/mL) | 25 µM (≈ 5.21 µg/mL) | 25 µM (≈ 5.21 µg/mL) | inactive | inactive | inactive
C[C@H](O)CCC[C@@H]1Cc2cccc(O)c2C(=O)O1 [ASPERGILLUMARIN B] | 12.5 µM (≈ 3.13 µg/mL) | > 25 µM | > 25 µM | > 25 µM | inactive | inactive | inactive
CC(=O)CCC[C@@H]1Cc2cccc(O)c2C(=O)O1 [ASPERGILLUMARIN A] | 12.5 µM (≈ 3.1 µg/mL) | > 25 µM | > 25 µM | > 25 µM | inactive | inactive | inactive

Continued, in another order:

MIC [2] | MIC [4] | MIC [7] | Compound | MIC [1] | Activity [3] | Activity [5] | Activity [6]
25 µM (≈ 4.8 µg/mL) | 12.5 µM (≈ 2.4 µg/mL) | 12.5 µM (≈ 2.4 µg/mL) | Cc1oc2c(O)cc(O)cc2c1C=O [PENICIFURAN C] | > 25 µM | inactive | inactive | inactive
25 µM (≈ 4.8 µg/mL) | 25 µM (≈ 4.8 µg/mL) | > 25 µM | CC(=O)c1coc2c(O)cc(O)cc12 [PENICIFURAN D] | 25 µM (≈ 4.8 µg/mL) | inactive | inactive | inactive
> 25 µM | > 25 µM | 12.5 µM (≈ 2.98 µg/mL) | O=c1oc(CO)c(CO)c2cc(O)cc(O)c12 [PENICIMARIN F] | > 25 µM | inactive | inactive | inactive
12.5 µM (≈ 3.13 µg/mL) | > 25 µM | > 25 µM | COc1cc(O)cc2c(COC(C)=O)c(C)oc12 [PENICIFURAN B] | > 25 µM | inactive | inactive | inactive
